Experimental data published in ChEMBL document CHEMBL1275433 (Antimicrob Agents Chemother, 2008).
Converted amounts (≈) assume the structure as drawn. The source made the active and inactive calls. The calls are words filed in the database; no cut-off is given here.

Experiments:
[1] = Inhibition of Mycobacterium tuberculosis DNA gyrase GyrB/GyrA M74I and A83S mutant
In short: (§1)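 Enzyme unit: protein needed for 50% supercoiling of 0.4 μg relaxed pBR322 DNA in 1 h at 37°C. Wild-type and mutant enzymes assayed in parallel on the same day under identical conditions. Repeated two to four times; representative values reported.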

[2] = Inhibition of Mycobacterium tuberculosis DNA gyrase GyrB/GyrA A83S mutant; in short: as §1
[3] = Inhibition of Mycobacterium tuberculosis DNA gyrase GyrA M74I and A83S mutant/GyrB R447K mutant gene; in short: as §1
[4] = Inhibition of Mycobacterium tuberculosis DNA gyrase GyrA/GyrB N464S mutant gene; in short: as §1
[5] = Inhibition of Mycobacterium tuberculosis DNA gyrase GyrB/GyrA A83S, S84A and I85V mutant; in short: as §1
[6] = Inhibition of Mycobacterium tuberculosis DNA gyrase GyrA A83S mutant/GyrB R447K mutant gene; in short: as §1
[7] = Inhibition of Mycobacterium tuberculosis DNA gyrase GyrB/GyrA M74I mutant; in short: as §1
[8] = Inhibition of Mycobacterium tuberculosis DNA gyrase GyrB/GyrA A83S, S84A, I85V, F96W and P101M mutant; in short: as §1
[9] = Inhibition of Mycobacterium tuberculosis DNA gyrase GyrB/GyrA S69V, A71G, E72D, T73V, M74I, N76K, A83S, S84A, I85V, F96W and P101M mutant; in short: as §1
[10] = Inhibition of Mycobacterium tuberculosis DNA gyrase GyrA/GyrB R447K mutant gene; in short: as §1
[11] = tested on: Mycobacterium tuberculosis
[12] = tested on: Mycobacterium tuberculosis; remark: listed apart in the source
[13] = tested on: Mycobacterium tuberculosis; assay: Antimicrobial activity against Mycobacterium tuberculosis harboring DNA gyrase GyrA QRDR; type: functional, organism-based
[14] = tested on: Mycobacterium tuberculosis; remark: listed apart in the source
[15] = tested on: Mycobacterium tuberculosis; remark: listed apart in the source
[16] = tested on: Mycobacterium tuberculosis; remark: listed apart in the source
[17] = tested on: Mycobacterium tuberculosis; assay: Antimicrobial activity against Mycobacterium tuberculosis harboring DNA gyrase GyrB QRDR; type: functional, organism-based
[18] = tested on: Mycobacterium tuberculosis; remark: listed apart in the source
[19] = tested on: Mycobacterium tuberculosis; remark: listed apart in the source
[20] = tested on: Mycobacterium tuberculosis; remark: listed apart in the source
[21] = tested on: Mycobacterium tuberculosis; remark: listed apart in the source
[22] = tested on: Mycobacterium tuberculosis; remark: listed apart in the source

SMILES	IC50 [1]	IC50 [2]	IC50 [3]	IC50 [4]	IC50 [5]	IC50 [6]	IC50 [7]	IC50 [8]	IC50 [9]	IC50 [10]	CC25 [11]	CC25 [12]	CC25 [14]	CC25 [15]	CC25 [16]	CC25 [18]	CC25 [19]	CC25 [20]	CC25 [21]	other results
CCn1cc(C(=O)O)c(=O)c2ccc(C)nc21 [NALIDIXIC ACID]	850 µM	950 µM	520 µM	4100 µM	2800 µM	850 µM	3450 µM	1080 µM	Not Active	1080 µM	–	–	–	–	–	–	–	–	–	–
CC1COc2c(N3CCN(C)CC3)c(F)cc3c(=O)c(C(=O)O)cn1c23 (configuration not stated) [OFLOXACIN]	3 µM	7 µM	11 µM	20 µM	8 µM	4 µM	25 µM	7 µM	Not Active	7 µM	3 µM	3 µM	inactive	inactive	0.5 µM	1.5 µM	1.5 µM	inactive	14 µM	IC50 [13]: 10 µg/mL (≈ 27.7 µM); MIC50 [13]: 1 µg/mL (≈ 2.77 µM); IC50 [17]: 10 µg/mL (≈ 27.7 µM); MIC50 [17]: 1 µg/mL (≈ 2.77 µM)
CCn1cc(C(=O)O)c(=O)c2cc(F)c(N3CCNCC3)nc21 [ENOXACIN]	9 µM	16 µM	16 µM	–	11 µM	19 µM	> 160 µM	16 µM	Not Active	23 µM	–	–	–	–	–	–	–	–	–	–
COc1c(N2C[C@@H]3CCCN[C@@H]3C2)c(F)cc2c(=O)c(C(=O)O)cn(C3CC3)c12 [MOXIFLOXACIN]	1 µM	–	2 µM	7 µM	–	–	–	–	Not Active	1 µM	1 µM	1 µM	inactive	inactive	0.5 µM	0.5 µM	0.5 µM	inactive	3.5 µM	CC25 [22]: 2.5 µM
